Reference: PubChem BioAssay AID602303 (The Scripps Research Institute Molecular Screening Center, 2012)
Activity calls are given as the source filed them.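 Rule for the calls: active = inhibition of 50% or more; inactive = inhibition below 50%.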

Target: Diacylglycerol lipase-beta (Mus musculus) (UniProt Q91WC9)
Assay: mouse DAGLb inhibition, FP-Rh labelling competition – biochemical, in-gel fluorescence, overexpressed mouse DAGLb, triazole urea library, late-stage follow-up (AID 602303)
Conditions: HEK293T membrane overexpressing mouse DAGLb, gel ABPP FP-Rh; at 0.5 µM; hits give high values
In short: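 test system = HEK293T membranes overexpressing mouse DAGLb | buffer or medium = DPBS | compound dosing = one concentration, 0.5 µM | timing = 30 min compound plus 30 min probe, 37 °C | detection = SDS-PAGE with in-gel fluorescence scanning of probe-labeled bands | read-out basis = percent inhibition from band integrated optical density, normalized to DMSO and background | controls = high DMSO only, low gel background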

Chain of Diacylglycerol lipase-beta (Mus musculus) (Q91WC9 whole entry, looked up): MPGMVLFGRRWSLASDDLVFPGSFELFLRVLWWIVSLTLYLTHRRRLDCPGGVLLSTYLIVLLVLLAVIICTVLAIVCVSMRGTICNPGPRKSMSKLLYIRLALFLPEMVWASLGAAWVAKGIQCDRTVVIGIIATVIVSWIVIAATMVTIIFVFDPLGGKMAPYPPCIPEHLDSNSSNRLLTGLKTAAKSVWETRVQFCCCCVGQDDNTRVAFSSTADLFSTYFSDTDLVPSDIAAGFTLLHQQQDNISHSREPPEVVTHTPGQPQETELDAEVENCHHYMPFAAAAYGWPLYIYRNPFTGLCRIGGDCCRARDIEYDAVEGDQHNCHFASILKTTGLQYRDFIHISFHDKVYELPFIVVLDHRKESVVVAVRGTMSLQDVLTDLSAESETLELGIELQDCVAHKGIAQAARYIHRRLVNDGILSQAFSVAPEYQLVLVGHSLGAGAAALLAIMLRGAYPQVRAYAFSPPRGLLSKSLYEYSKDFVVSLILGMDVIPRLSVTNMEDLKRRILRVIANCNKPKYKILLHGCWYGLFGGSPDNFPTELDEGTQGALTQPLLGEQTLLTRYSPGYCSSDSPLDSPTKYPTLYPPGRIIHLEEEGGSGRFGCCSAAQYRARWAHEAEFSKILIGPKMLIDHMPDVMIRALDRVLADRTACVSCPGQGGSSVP

inhibition | SMILES
45% (inactive) | CC(C)(C)C1CCN(C(=O)n2ncc(C(O)(c3ccccc3)c3ccccc3)n2)CC1
45% (inactive) | CC(C)(O)c1cnn(C(=O)N2CCC(C(C)(C)C)CC2)n1
0% (inactive) | COC1CCN(C(=O)n2ncc(C(O)(c3ccccc3)c3ccccc3)n2)CC1
25% (inactive) | CC(C)(O)c1cnn(C(=O)N2CCCC2)n1
20% (inactive) | CC(C)(C)C1CCN(C(=O)n2ncc(C3(O)CCCCC3)n2)CC1
10% (inactive) | CC1CCN(C(=O)n2ncc(C(O)(c3ccccc3)c3ccccc3)n2)CC1
35% (inactive) | CC1CCN(C(=O)n2ncc(C(C)(C)O)n2)CC1
40% (inactive) | O=C(N1CCOCC1)n1ccnn1
35% (inactive) | O=C(N1CCCC1)n1ncc(-c2ccccc2)n1
30% (inactive) | O=C(N1CCCC1)n1ccnn1
35% (inactive) | CN1CCN(C(=O)n2ccnn2)CC1
20% (inactive) | O=C(N1CCCCC1)n1ccnn1
15% (inactive) | O=C(N1CCC(C(O)(c2ccccc2)c2ccccc2)CC1)n1nccn1
35% (inactive) | CC(C)(C)C1CCN(C(=O)n2nccn2)CC1
0% (inactive) | O=C(N1CCOCC1)n1ncc(-c2ccccc2)n1
10% (inactive) | O=C(N1CCCC1)n1ncc(-c2cc(F)cc(F)c2)n1
25% (inactive) | CC(C)(O)c1cnn(C(=O)N2CCCCC2)n1

The remaining lines, values behind:

SMILES | inhibition
COCC1CCCCN1C(=O)n1ncc(C(O)(c2ccccc2)c2ccccc2)n1 (configuration not stated) | 15% (inactive)
O=C(N1CCCCC1)n1ncc(C(O)(c2ccccc2)c2ccccc2)n1 | 10% (inactive)
CN(C)C(=O)n1ccnn1 | 0% (inactive)
O=C(N1CCCC1)n1ncc(C(O)(c2ccccc2)c2ccccc2)n1 | 0% (inactive)
C=CCN(CC=C)C(=O)n1ncc(-c2ccccc2)n1 | 5% (inactive)
O=C(N(c1ccccc1)c1ccccc1)n1ccnn1 | 5% (inactive)
O=C(N1CCCC1)n1ncc(-c2ccc(OC(F)(F)F)cc2)n1 | 15% (inactive)
O=C(N1CCCCC1)n1ncc(-c2ccc(Oc3ccccc3)cc2)n1 | 40% (inactive)
C=CCN(CC=C)C(=O)n1ncc(C(O)(c2ccccc2)c2ccccc2)n1 | 60%
CN(C(=O)n1ccnn1)c1ccccc1 | 25% (inactive)
O=C(N1CCOCC1)n1ncc(C(O)(c2ccccc2)c2ccccc2)n1 | 15% (inactive)
C=CCN(CC=C)C(=O)n1ccnn1 | 25% (inactive)
O=C(OC(c1ccccc1)c1cnn(C(=O)N2CCCCC2)n1)N1CCCCC1 (configuration not stated) | 15% (inactive)
O=C(N1CCc2ccccc2C1)n1ncc(C(O)(c2ccccc2)c2ccccc2)n1 | 35% (inactive)
O=C(n1ccnn1)n1c2ccccc2c2ccccc21 | 25% (inactive)
O=C(N(c1ccccc1)c1ccccc1)n1ncc(C(O)(c2ccccc2)c2ccccc2)n1 | 65%
C=CCN(CC=C)C(=O)n1ncc(-c2cc(F)cc(F)c2)n1 | 25% (inactive)
O=C(N1CCOCC1)n1ncc(-c2cc(F)cc(F)c2)n1 | 20% (inactive)

SMILES | inhibition
CCN(CC)C(=O)n1ncc(C(O)(c2ccccc2)c2ccccc2)n1 | 5% (inactive)
O=C(N1CCCC1)n1ncc(-c2ccc(Cl)c(Cl)c2)n1 | 30% (inactive)
O=C(N1CCCCC1Cc1ccccc1)n1ncc(C(O)(c2ccccc2)c2ccccc2)n1 (configuration not stated) | 95%
O=C(N1CCC(C(O)(c2ccccc2)c2ccccc2)CC1)n1ncc(C(O)(c2ccccc2)c2ccccc2)n1 | 30% (inactive)
CCN(CC)C(=O)n1ccnn1 | 0% (inactive)
O=C(N1CCCC1)n1ncc(C2(O)CCCCC2)n1 | 25% (inactive)
O=C(N1CCC(Cc2ccccc2)CC1)n1ncc(C(O)(c2ccccc2)c2ccccc2)n1 | 30% (inactive)
O=C(N1CCCC1)n1ncc(-c2ccc(Oc3ccccc3)cc2)n1 | 45% (inactive)
O=C(N1CCOCC1)n1ncc(-c2ccc(OC(F)(F)F)cc2)n1 | 40% (inactive)
O=C(N1CCCC1)n1ncc(-c2ccc([N+](=O)[O-])cc2)n1 | 35% (inactive)
CCC1CCCCN1C(=O)n1ncc(C(O)(c2ccccc2)c2ccccc2)n1 (configuration not stated) | 10% (inactive)
O=C(N1CCCC1)n1ncc(-c2ccc(-c3ccccc3)cc2)n1 | 25% (inactive)
O=C(N1CCCCC1)n1ncc(C(O)c2ccccc2)n1 (configuration not stated) | 5% (inactive)
COc1ccc2cc(-c3cnn(C(=O)N4CCCCC4)n3)ccc2c1 | 20% (inactive)
COCCCC1CCCCN1C(=O)n1ncc(C(O)(c2ccccc2)c2ccccc2)n1 (configuration not stated) | 5% (inactive)
COc1ccc2cc(-c3cnn(C(=O)N4CCCC4)n3)ccc2c1 | 20% (inactive)
C=CCN(CC=C)C(=O)n1ncc(-c2ccc(OC(F)(F)F)cc2)n1 | 50%
